Experimental data from ChEMBL document CHEMBL4043182, “On the synthesis of quinone-based BODIPY hybrids: New insights on antitumor activity and mechanism of action in cancer cells” (Bioorg Med Chem Lett, 2017).
pIC50: −log10 of the molar value. Calls of active or inactive are those of the source. The calls are words filed in the database; no cut-off is given here.

Key:
L929 [1] = experiment: Cytotoxicity against mouse L929 cells after 24 hrs in presence of GSH-OEt by MTT assay; assay type: cell-based; details: L929, 24 h
Procedure, shortened: (§1)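 24 h MTT exposure (0.04–40.92 µM in 0.1% DMSO), with or without co-treatment with GSH ethyl ester (15 mM) to gauge the ROS contribution. MTT was 0.5 mg/mL for 3 h, with formazan dissolved in DMSO and absorbance at 595 nm expressed as % of control. Triplicate, repeated at least three times.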

L929 [2] = experiment: Induction of oxidative stress in mouse L929 cells assessed as GSH to GSSG ratio at 5 uM after 24 hrs by spectrophotometric analysis (reference value: 3.55 +/- 0.51 microg/mg); assay type: cell-based; details: l929, 24 h
L929 [3] = experiment: Antiproliferative activity against mouse L929 cells after 72 hrs by MTT assay; assay type: cell-based; details: L929, 72 h
Procedure, shortened: (§2)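 MTT reduction: cancer lines plated at 0.7×10^5 to 0.3×10^6 cells/well, V79 and L929 fibroblasts at 0.5×10^5 cells/well. Compounds in DMSO (0.1%) were given for 24 h at 0.04–40.92 µM or 72 h at 0.04–8.19 µM. Fresh medium with 0.5 mg/mL MTT was added for 3 h, then formazan was dissolved in DMSO and read at 595 nm as % of control. IC50 came from nonlinear regression with 95% CI. Doxorubicin (0.001–1.06 µM) was the positive control. Triplicate, ≥3 repeats.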

PC-3 [4] = experiment: Induction of oxidative stress in human PC3 cells assessed as GSH to GSSG ratio at 5 uM after 24 hrs by spectrophotometric analysis (reference value: 2.69 +/- 0.21 microg/mg); assay type: functional
SF-295 [5] = experiment: Induction of lipid peroxidation in human SF295 cells assessed as increase in MDA levels at 2.5 to 10 uM after 24 hrs in absence of NAC by TBARS assay; assay type: functional, cell-based
Procedure, shortened: (§3)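 TBARS: cells were exposed 24 h, with or without 24 h prior 5 mM NAC, and lysed in Tris-HCl. Lysate was heated with TCA/0.25 M HCl and 6.7 mg/mL TBA for 15 min at 100 °C, centrifuged, and read at 532 nm. Hydrolyzed tetramethoxypropane served as standard, with values normalized to protein. H2O2 (10 µM) was the positive control. Three independent experiments in triplicate; ANOVA/Tukey.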

L929 [6] = experiment: Induction of oxidative stress in mouse L929 cells assessed as total intracellular thiol levels at 5 uM treated 24 hrs post NAC addition measured after 24 hrs by spectrophotometric analysis (reference value: 4.87 +/- 0.25 microg/mg); assay type: cell-based; details: l929, 24 h
PC-3 [7] = experiment: Induction of oxidative stress in human PC3 cells assessed as total GSSG levels at 5 uM after 24 hrs by spectrophotometric analysis (reference value: 1.11 +/- 0.12 microg/mg); assay type: functional
HCT-116 [8] = experiment: Antiproliferative activity against human HCT116 cells after 72 hrs by MTT assay; assay type: functional, cell-based; details: HCT-116, 72 h; procedure, shortened: as §2
HCT-116 [9] = experiment: Geno-toxicity in human HCT116 cells assessed as induction of DNA damage at 2.5 to 10 uM treated 24 hrs post NAC addition measured after 24 hrs by alkaline comet assay; assay type: functional, cell-based
Procedure, shortened: (§4)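 Alkaline comet assay after 24 h at 2.5, 5 and 10 µM, with or without 24 h pretreatment with 5 mM NAC. Cells were trypsinized and embedded in 0.75% low-melting agarose, then lysed at pH 10, 4 °C, ≥1 h. DNA was unwound 20 min at pH >13 and electrophoresed 20 min at 25 V, 300 mA (0.86 V/cm), then stained with ethidium bromide. 100 cells (2 slides) were scored in classes 0–4 for a damage index. Mean ± SEM, three independent experiments in triplicate.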

HCT-116 [10] = experiment: Induction of oxidative stress in human HCT116 cells assessed as total GSSG levels at 5 uM treated 24 hrs post NAC addition measured after 24 hrs by spectrophotometric analysis (reference value: 1.19 +/- 0.37 microg/mg); assay type: functional
[11] = Selective index, ratio of IC50 for mouse L929 cells to IC50 for human MDA-MB-435 cells
Procedure, shortened: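 Selectivity index is the ratio of the IC50 in a non-cancer murine line (V79 or L929) to the IC50 in the cancer line. […] MTT was 0.5 mg/mL for 3 h, formazan dissolved in DMSO and read at 595 nm as % of control. IC50s were derived by nonlinear regression; triplicate, at least three repeats.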

SF-295 [12] = experiment: Geno-toxicity in human SF295 cells assessed as induction of DNA damage at 2.5 to 10 uM treated 24 hrs post NAC addition measured after 24 hrs by alkaline comet assay; assay type: functional, cell-based; procedure, shortened: as §4
PC-3 [13] = experiment: Induction of oxidative stress in human PC3 cells assessed as GSH to GSSG ratio at 5 uM treated 24 hrs post NAC addition measured after 24 hrs by spectrophotometric analysis (reference value: 2.69 +/- 0.21 microg/mg); assay type: functional
Procedure, shortened: (§5)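 Cells were pretreated 24 h with 5 mM NAC, then exposed 24 h to test compound at 5 µM. Controls received 0.1% DMSO. Extracts were prepared by sonication and HClO4 precipitation, then neutralized with KOH. Total glutathione was read by DTNB/glutathione reductase/NADPH rate at 412 nm. GSSG was measured after 4-vinylpyridine (0.1%, 1 h, RT) and GSH derived by difference. Values are normalized to protein, triplicates, three independent runs.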

SF-295 [14] = experiment: Geno-toxicity in human SF295 cells assessed as induction of DNA damage at 2.5 to 10 uM after 24 hrs in absence of NAC by alkaline comet assay; assay type: functional, cell-based; procedure, shortened: as §4
PC-3 [15] = experiment: Cytotoxicity against human PC3 cells after 24 hrs in presence of GSH-OEt by MTT assay; assay type: functional, cell-based; details: PC-3, 24 h; procedure, shortened: as §1
SF-295 [16] = experiment: Cytotoxicity against human SF295 cells after 24 hrs in absence of GSH-OEt by MTT assay; assay type: functional, cell-based; details: SF-295, 24 h; procedure, shortened: as §1
HCT-116 [17] = experiment: Induction of oxidative stress in human HCT116 cells assessed as total GSH levels at 5 uM after 24 hrs by spectrophotometric analysis (reference value: 3.74 +/- 0.55 microg/mg); assay type: functional
L929 [18] = experiment: Induction of lipid peroxidation in mouse L929 cells assessed as increase in MDA levels at 2.5 to 10 uM after 24 hrs in absence of NAC by TBARS assay; assay type: cell-based; details: l929, 24 h; procedure, shortened: as §3
PC-3 [19] = experiment: Induction of oxidative stress in human PC3 cells assessed as total intracellular thiol levels at 5 uM treated 24 hrs post NAC addition measured after 24 hrs by spectrophotometric analysis (reference value: 4.23 +/- 0.75 microg/mg); assay type: functional; procedure, shortened: as §5
PC-3 [20] = experiment: Induction of oxidative stress in human PC3 cells assessed as total intracellular thiol levels at 5 uM after 24 hrs by spectrophotometric analysis (reference value: 4.23 +/- 0.75 microg/mg); assay type: functional
HCT-116 [21] = experiment: Induction of oxidative stress in human HCT116 cells assessed as total GSH levels at 5 uM treated 24 hrs post NAC addition measured after 24 hrs by spectrophotometric analysis (reference value: 3.74 +/- 0.55 microg/mg); assay type: functional
L929 [22] = experiment: Induction of lipid peroxidation in mouse L929 cells assessed as increase in MDA levels at 2.5 to 10 uM treated 24 hrs post NAC addition measured after 24 hrs by TBARS assay; assay type: cell-based; details: l929, 24 h; procedure, shortened: as §3

In the case of `CC1(C)OC2=C(C(=O)C(=O)c3ccccc32)C1n1cc(CNC2=[N+]3C(=C(c4ccccc4)c4ccc(Cl)n4[B-]3(F)F)C=C2)nn1` (configuration not stated), the pIC50 (L929 [1]) was 4.91, the Activity (L929 [2]) was 0.33 and the pIC50 (L929 [3]) was 6.04. For the same molecule, the Activity (PC-3 [4]) was 0.37 µg/mg, the Activity (SF-295 [5]) was “Active” and the Activity (L929 [6]) was 5.21 µg/mg. The Activity (PC-3 [7]) was 2.16 µg/mg, the pIC50 (HCT-116 [8]) was 6.49 and the Activity (HCT-116 [9]) was “Active”. The Activity (HCT-116 [10]) was 1.38 µg/mg, the Ratio IC50 [11] was 1.1 and the Activity (SF-295 [12]) was “Active”. The Activity (PC-3 [13]) was 2.88 µg/mg, the Activity (SF-295 [14]) was “Active” and the pIC50 (PC-3 [15]) was 4.80. For the same molecule, the pIC50 (SF-295 [16]) was 5.71, the Activity (HCT-116 [17]) was 1.78 µg/mg and the Activity (L929 [18]) was “Toxic”. For the same molecule, the Activity (PC-3 [19]) was 4.26 µg/mg, the Activity (PC-3 [20]) was 3.53 µg/mg and the Activity (HCT-116 [21]) was 3.71 µg/mg. The Activity (L929 [22]) was “Non-Toxic”.
